# ChEMBL document CHEMBL1921730, “The anti-malarial activity of bivalent imidazolium salts” (Bioorg Med Chem, 2011)
# The source made the active and inactive calls. No cut-off for these calls is given here.
# Experiments:
# [1] = test system: Plasmodium falciparum; assay: Antiplasmodial activity against Plasmodium falciparum assessed as inhibition of parasite LDH activity after 72 hrs; type: functional, organism-based
# In short: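 P. falciparum ItG grown in O+ human erythrocytes in RPMI-1640 with 10% human serum and 50 µM hypoxanthine. DMSO stocks (10 mg/mL) diluted two-fold serially; culture at 2% hematocrit and 2% parasitemia incubated 72 h at 37 °C under 95% N₂/3% CO₂/2% O₂. pLDH assay read at 595 nm after 1 h; IC50 by non-linear regression, mean ± SEM, n = 4; chloroquine positive control.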
# [2] = test system: CHO; assay: Cytotoxicity against CHO cells after 48 hrs by MTT assay; type: cell-based; details: Cricetulus griseus
# In short: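 CHO cells grown in RPMI-1640 with 10% fetal calf serum, 25 mM HEPES and gentamicin, to 50% confluency, then given two-fold gradients from 10 mg/mL DMSO stocks; DMSO-only control. After 48 h, MTT (10 mg/mL) was added for 30 min, then DMSO; absorbance read at 650 nm. IC50 by non-linear regression of sigmoidal dose-response curves; four determinations, mean ± SEM.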
# [3] = Ratio of IC50 for CHO cells to IC50 for Plasmodium falciparum
# [4] = test system: Plasmodium falciparum; assay: Antiplasmodial activity against Plasmodium falciparum assessed as inhibition of merozoite invasion of RBCs at 20 uM after 48 hrs by SYBR green 1 fluorescence-based flow cytometry; type: functional, organism-based
# In short: (§1)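 Sorbitol-synchronized ring-stage P. falciparum set to 5% parasitemia and 0.5% hematocrit, then treated for 48 h. An equal volume of RPMI-1640 with 0.2 µL/mL stock SYBR-Green was added for 1 h in the dark before flow cytometry (~200,000 events). Quadrant counts of parasitized, non-parasitized and small DNA-containing events were taken relative to total erythrocytes.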
# [5] = test system: Plasmodium falciparum; assay: Antiplasmodial activity against Plasmodium falciparum assessed as inhibition of parasite adherence to RBCs at 20 uM after 48 hrs by microscopic analysis; type: functional, organism-based
# [6] = test system: Plasmodium berghei; assay: Antiplasmodial activity against Plasmodium berghei […] by SYBR green 1 assay; type: functional, organism-based
# In short: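 P. berghei blood from an infected mouse (5% parasitemia) obtained by cardiac puncture and washed 3 times in RPMI. Plated at 2% hematocrit in a two-fold compound gradient. Wells agitated at 24 h to release merozoites, then incubated a further 24 h. SYBR-Green I fluorescence read-out; IC50 from four independent determinations, mean ± SEM.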
# [7] = test system: Plasmodium falciparum; assay: Antiplasmodial activity against Plasmodium falciparum 3D7 assessed as reduction in parasitemia measured between day 1 and day 2 relative to control; type: functional, organism-based
# In short: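 P. falciparum 3D7 cultures synchronized at mature stage on Percoll one day before the start. Set to 1% hematocrit and 2% parasitemia, treated with 40 nM or 83 nM compound, and sampled every 24 h for 4 days. Parasitemia counted on Giemsa-stained smears. Controls: uninfected RBCs, untreated cultures, sulfated β-cyclodextrin sodium salt and chloroquine.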
# [8] = test system: Plasmodium falciparum; assay: Antiplasmodial activity against Plasmodium falciparum assessed as inhibition of merozoite invasion of RBCs at 0.2 mg/ml after 48 hrs by SYBR green 1 fluorescence-based flow cytometry; type: functional, organism-based; in short: as §1
# [9] = test system: Plasmodium berghei; assay: Antiplasmodial activity against Plasmodium berghei infected in BALB/c mouse assessed as delay in onset of parasitemia at 60 ug/day infused once daily for 3 days by Giemsa staining relative to control; type: functional, organism-based
# In short: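 Female Balb/c mice, 6–8 weeks old, infected with 10⁶ P. berghei on Day 0 and followed by Giemsa-stained blood films until parasites appeared. Then infused once daily for three days with 0.5 mL RPMI-1640 or compound in RPMI-1640; vehicle control 1% (v/v) DMSO in RPMI-1640; chloroquine 15 mg/kg/day as positive control. Parasitemia by Giemsa films; five mice per group.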
SMILES,IC50 [1],IC50 [2],Ratio IC50 [3],further results
Cl.Cl.c1cn(CCCCCCCCCCCCCCCn2ccnc2)cn1,0.93 µM,2.8 µM,3,
C[n+]1ccn(-c2ccc(-c3ccc(-n4cc[n+](C)c4)cc3)cc2)c1.[I-].[I-],0.009 µM,9 µM,1000,
C[n+]1ccn(-c2ccc(-n3cc[n+](C)c3)cc2)c1.[I-].[I-],11.2 µM,,28,
c1cn(CCCCCCCCCCCCCCCCCCCCn2ccnc2)cn1,2.5 µM,8 µM,3.2,
C[n+]1ccn(CCCCCCCCCCCCCCCn2cc[n+](C)c2)c1.[I-].[I-],0.002 µM,1.2 µM,600,
C[n+]1cn(-c2ccc(-c3ccc(-n4c[n+](C)c5ccccc54)cc3)cc2)c2ccccc21.[I-].[I-],0.07 µM,98 µM,1400,
Cl.Cl.c1cn(CCCCCCCCCCn2ccnc2)cn1,9.2 µM,15 µM,1.6,
Cl.Cl.c1cn(CCCCn2ccnc2)cn1,1070 µM,1900 µM,1.8,
Cl.Cl.c1cn(CCCCCCn2ccnc2)cn1,90 µM,899 µM,10,
C[n+]1ccn(CCCCCCCCCCn2cc[n+](C)c2)c1.[I-].[I-],0.082 µM,57 µM,695,
C[n+]1ccn(CCCCCCn2cc[n+](C)c2)c1.[I-].[I-],2.6 µM,,56,
Cl.Cl.c1cn(CCCCCCCCn2ccnc2)cn1,6 µM,140 µM,23,
Cl.Cl.c1cn(CCCCCCCCCCCCCn2ccnc2)cn1,0.56 µM,3 µM,5.4,
C[n+]1ccn(CCCCCCCCCCCCn2cc[n+](C)c2)c1.[I-].[I-],0.006 µM,26 µM,4333,inhibition [4]: inactive; inhibition [5]: Active
C[n+]1ccn(CCCCCCCCCCCCCCCCCCCCn2cc[n+](C)c2)c1.[I-].[I-],0.0021 µM,1.4 µM,667,
Cl.Cl.c1cn(CCCCCCCCCCCCCCn2ccnc2)cn1,1.6 µM,4.4 µM,2.8,
Cl.Cl.c1ncn(CCCCCCCCCCCCn2cncn2)n1,19 µM,11.7 µM,0.6,
c1cn(-c2ccc(-n3ccnc3)cc2)cn1,93 µM,1110 µM,12,
C[n+]1ccn(CCCCCCCCCCCCCCn2cc[n+](C)c2)c1.[I-].[I-],0.0032 µM,11 µM,3438,
c1cn(CCCCCCCCCCCCCCCCCCn2ccnc2)cn1,0.4 µM,1.2 µM,3,

SMILES,IC50 [1],IC50 [2],Ratio IC50 [3],further results
C[n+]1ccn(CCCCCCCCCCCCCCCCCCn2cc[n+](C)c2)c1.[I-].[I-],0.0009 µM,1.4 µM,1556,
O=C(Cn1cc[n+](CC(=O)c2ccc(Cl)cc2)c1)c1ccc(Cl)cc1,,,,inhibition [4]: inactive; IC50 [6]: 4200 nM; inhibition [5]: Active
CC[n+]1ccn(CCCCCCCCCCCCn2cc[n+](CC)c2)c1.[I-].[I-],0.012 µM,34 µM,2833,IC50 [6]: 120 nM
[Br-].[Br-].c1ccc(C[n+]2ccn(-c3ccc(-c4ccc(-n5cc[n+](Cc6ccccc6)c5)cc4)cc3)c2)cc1,0.022 µM,12.1 µM,550,
C[n+]1ccn(CCCOc2ccc(OCCCn3cc[n+](C)c3)cc2)c1.[I-].[I-],0.045 µM,,2511,IC50 [6]: 46 nM
O=S(=O)(O)OC[C@H]1O[C@@H]2O[C@H]3[C@H](O)[C@@H](O)[C@@H](O[C@H]4[C@H](O)[C@@H](O)[C@@H](O[C@H]5[C@H](O)[C@@H](O)[C@@H](O[C@H]6[C@H](O)[C@@H](O)[C@@H](O[C@H]7[C@H](O)[C@@H](O)[C@@H](O[C@H]8[C@H](O)[C@@H](O)[C@@H](O[C@H]1[C@H](O)[C@H]2O)O[C@@H]8COS(=O)(=O)O)O[C@@H]7COS(=O)(=O)O)O[C@@H]6COS(=O)(=O)O)O[C@@H]5COS(=O)(=O)O)O[C@@H]4COS(=O)(=O)O)O[C@@H]3COS(=O)(=O)O,,,,Activity [7]: Active; inhibition [8]: Active
C[n+]1ccn(CCCCCCCCn2cc[n+](C)c2)c1.[I-].[I-],4.7 µM,,96,
Cl.Cl.c1cn(CCCCCCCCCCCCn2ccnc2)cn1,4.1 µM,1.4 µM,0.3,
C[n+]1ccn(CCCCCCCCCCCCCCCCn2cc[n+](C)c2)c1.[I-].[I-],0.0005 µM,2.7 µM,5400,
C[n+]1ccn(Cc2ccc(-c3ccc(Cn4cc[n+](C)c4)cc3)cc2)c1.[I-].[I-],0.18 µM,,694,
c1cn(-c2ccc(-c3ccc(-n4ccnc4)cc3)cc2)cn1,3.1 µM,27 µM,9,
c1cn(CCCCCCCCCCCn2ccnc2)cn1,1.9 µM,20 µM,11,
O=[N+]([O-])c1ccc(C[n+]2ccn(-c3ccc(-c4ccc(-n5cc[n+](Cc6ccc([N+](=O)[O-])cc6)c5)cc4)cc3)c2)cc1.[Br-].[Br-],0.023 µM,14 µM,609,
Cl.Cl.c1cn(CCCOc2ccc(OCCCn3ccnc3)cc2)cn1,4.9 µM,50 µM,10,
CCC[n+]1ccn(CCCCCCCCCCCCn2cc[n+](CCC)c2)c1.[I-].[I-],0.0008 µM,78 µM,97500,
c1cn(CCCCCCCCCCCCCCCCn2ccnc2)cn1,0.65 µM,1.3 µM,2,
C[n+]1ccn(CCCCCCCCCCCn2cc[n+](C)c2)c1.[I-].[I-],0.0061 µM,42 µM,6885,IC50 [6]: 50 nM
c1cn(Cc2ccc(-c3ccc(Cn4ccnc4)cc3)cc2)cn1,1.7 µM,65 µM,38,
C[n+]1ccn(CCCCn2cc[n+](C)c2)c1.[I-].[I-],67 µM,,1.8,
C[n+]1ccn(CCCCCCCCCCCCCn2cc[n+](C)c2)c1.[I-].[I-],0.007 µM,51 µM,7286,Activity [9]: Active
